In ChEMBL document CHEMBL3804799, “Synthesis and Biological Evaluation of Novel σ1 Receptor Ligands for Treating Neuropathic Pain: 6-Hydroxypyridazinones” (J Med Chem, 2016):

Legend:
[1] = Half life in Sprague-Dawley rat at 80 mg/kg, po administered through gavage by LC-MS/MS analysis; type: ADME, organism-based; conditions: in vivo
Method in brief: (§1)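 SD rats, n = 3/group. Dosing was either 5 mg/kg iv via tail vein in saline or 80 mg/kg by oral gavage as a suspension in 0.5% methylcellulose. Serial tail-vein blood was drawn into heparinized tubes at 0.5, 1, 2, 3, 4, 5, 6, 8 and 24 h. Plasma was separated, proteins precipitated with acetonitrile, and samples analysed by LC/MS.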

[2] = AUC (0 to infinity) in Sprague-Dawley rat at 5 mg/kg, iv by LC-MS/MS analysis; type: ADME, organism-based; design: dose 5 mg/kg, time infinity, route intravenous; conditions: in vivo
Method in brief: (§2)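 Rats (n = 3/group) dosed via lateral tail vein, 5 mg/kg in 100% saline. Serial tail-vein blood into heparinized tubes at 30 min and 1, 2, 3, 4, 5, 6, 8 and 24 h. Plasma separated by centrifugation, proteins precipitated with acetonitrile, analysed by LC/MS.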

[3] = tested on: Rattus norvegicus; assay: Antiallodynic activity in po dosed Sprague-Dawley rat chronic constriction injury-induced neuropathic pain model assessed as inhibition of thermal hypersensitivity administered as bid on day 15th and 18th post surgery by plantar test; type: functional
Method in brief: (§3)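 CCI or sham SD rats, 10 per group, dosed orally in 0.5% methylcellulose (10 mL/kg) twice daily on days 15–18. Tested after the first dose on day 15 and the last dose on day 18. Plantar test: after 30 min acclimation on a glass floor, radiant heat was applied under the hind paw and withdrawal latency recorded. 30 s cutoff; mean of four samplings.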

[4] = AUC (0 to last) in Sprague-Dawley rat at 5 mg/kg, iv by LC-MS/MS analysis; type: ADME, organism-based; design: dose 5 mg/kg, route intravenous, time 0 - last; conditions: in vivo; method in brief: as §2
[5] = molecular target: 5-hydroxytryptamine receptor 2A (Rattus norvegicus) (UniProt P14842); assay: Displacement of [3H]-ketanserin from 5HT2A receptor in rat cerebral cortex at 1 uM after 15 mins by liquid scintillation counting analysis; type: tissue-based
[6] = tested on: Rattus norvegicus; assay: Effect on mechanical allodynia in sham-operated Sprague-Dawley rat at 20 to 80 mg/kg, po administered as bid on days 15th to 18th; type: ADME, organism-based; conditions: in vivo
Method in brief: (§4)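 Sciatic nerve CCI in SD rats (Bennett–Xie) under 5% chloral hydrate: four loose 4-0 silk ligatures on the right sciatic nerve, about 1 cm proximal to the trifurcation. Oral dosing in 0.5% methylcellulose (10 mL/kg), twice daily on days 15–18. Testing followed the first dose on day 15 and the last dose on day 18. Mechanical withdrawal threshold by von Frey up–down method, four samplings averaged. 10 rats/group.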

[7] = molecular target: Transient receptor potential cation channel subfamily V member 1 (Homo sapiens) (UniProt Q8NER1); assay: Inhibition of human TRPV-1 expressed in HEK293 cells at 1 uM by whole cell patch clamp method; type: cell-based
[8] = tested on: Mus musculus; assay: Antiallodynic activity in ig dosed Kun Ming mouse assessed as inhibition of formalin-induced pain in delayed pain response phase administered 15 mins prior to formalin challenge measured after 15 to 45 mins post formalin dosing; type: functional
Method in brief: (§5)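 Mice received 20 μL of 2.5% formalin (0.92% formaldehyde) in the dorsal right hind paw. Time spent licking or biting the paw was scored at 0–5 min (phase I) and 15–45 min (phase II), with a mirror behind the glass cylinder. Vehicle was 30% PEG 400 at 10 mL/kg, given 15 min before formalin. n = 10–12 per group. % antinociception = (LT_V − LT_D)/LT_V × 100.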

[9] = Oral bioavailability in Sprague-Dawley rat at 80 mg/kg administered through gavage by LC-MS/MS analysis; type: ADME, organism-based; conditions: in vivo; method in brief: as §1
[10] = tested on: Rattus norvegicus; assay: Antiallodynic activity in po dosed Sprague-Dawley rat chronic constriction injury-induced neuropathic pain model assessed as inhibition of mechanical allodynia administered as single dose on day 15th post surgery by Von frey test; type: functional; method in brief: as §4
[11] = tested on: Mus musculus; assay: Antinociceptive activity in Kun Ming mouse assessed as paw biting time in delayed pain response phase at 80 mg/kg, ig administered 15 mins prior to formalin challenge measured after 15 to 45 mins post formalin dosing; type: functional; method in brief: as §5
[12] = Tmax in Sprague-Dawley rat at 80 mg/kg, po administered through gavage by LC-MS/MS analysis; type: ADME, organism-based; conditions: in vivo; method in brief: as §1
[13] = tested on: Mus musculus; type: toxicity, organism-based, Kun Ming; conditions: in vivo, po, 80 mg/kg
[14] = molecular target: Glutamate NMDA receptor (Rattus norvegicus) (UniProt P35439+Q00959+Q00960+Q00961+Q62645+Q8VHN2+Q9R1M7); assay: Displacement of [3H]-glycine from NMDA receptor in rat hippocampal membrane at 1 uM after 30 mins by liquid scintillation counting analysis; type: cell membranes; conditions: Hippocampus
[15] = molecular target: T1, 5-hydroxytryptamine receptor 1A (Rattus norvegicus) (UniProt P19327); assay: Displacement of [3H]-8-OH-DPAT from 5HT1A receptor in rat cerebral cortex at 1 uM after 30 mins by liquid scintillation counting analysis; type: tissue-based
T1 sequence (whole entry): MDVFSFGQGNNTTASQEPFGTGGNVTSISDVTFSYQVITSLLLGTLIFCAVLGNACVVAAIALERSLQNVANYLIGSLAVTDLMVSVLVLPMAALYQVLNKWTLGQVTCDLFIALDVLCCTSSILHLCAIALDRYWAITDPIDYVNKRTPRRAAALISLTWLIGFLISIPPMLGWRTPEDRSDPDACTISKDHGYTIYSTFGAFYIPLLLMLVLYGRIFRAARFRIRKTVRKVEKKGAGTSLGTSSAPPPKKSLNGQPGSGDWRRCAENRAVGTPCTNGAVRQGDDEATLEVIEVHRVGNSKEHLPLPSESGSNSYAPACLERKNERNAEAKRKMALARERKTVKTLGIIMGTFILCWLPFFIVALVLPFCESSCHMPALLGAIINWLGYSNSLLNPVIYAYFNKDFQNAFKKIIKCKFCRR

[16] = tested on: Mus musculus; type: toxicity, organism-based, Kun Ming; conditions: in vivo, po, 40 mg/kg
[17] = tested on: Mus musculus; type: toxicity, organism-based, Kun Ming; conditions: in vivo, po, 160 mg/kg
[18] = molecular target: Sodium channel protein type 9 subunit alpha (Homo sapiens) (UniProt Q15858); assay: Inhibition of human Nav 1.7 expressed in HEK293 cells at 1 uM by electrophysiological assay; type: cell-based
[19] = Clearance in Sprague-Dawley rat at 5 mg/kg, iv by LC-MS/MS analysis; type: ADME, organism-based; conditions: in vivo; method in brief: as §1
[20] = molecular target: Cannabinoid receptor 2 (Homo sapiens) (UniProt P34972); assay: Displacement of [3H]-CP-55940 from human CB2 receptor expressed in HEK cells at 1 uM after 90 mins by liquid scintillation counting analysis; type: cell-based; conditions: HEK293
[21] = tested on: Rattus norvegicus; assay: Antiallodynic activity in po dosed Sprague-Dawley rat chronic constriction injury-induced neuropathic pain model assessed as inhibition of thermal hypersensitivity administered as single dose on day 15th post surgery by plantar test; type: functional; method in brief: as §3
[22] = Displacement of [3H]-DTG from Sigma2 receptor in Dunkin Hartley guinea pig brain membrane after 120 mins by liquid scintillation counting analysis in presence of sigma1 blocker (+)-SKF-10047; design: species or system Cavia porcellus
Method in brief: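 Guinea pig brain P2 membranes incubated with 3 nM [³H]-DTG plus 400 nM (+)-SKF-10047 to block σ1 sites, Tris-HCl pH 8.0, 25 °C for 120 min; nonspecific binding with DTG. Filtration on PEI-presoaked GF/B filters, scintillation counting. […] At least three experiments.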

[23] = molecular target: Mu-type opioid receptor (Homo sapiens) (UniProt P35372); assay: Displacement of [3H]-diprenorphine from human mu-opiod receptor expressed in CHO cells at 1 uM after 150 mins by liquid scintillation counting analysis; type: cell-based
Mu-type opioid receptor (Homo sapiens), sequence (P35372 whole entry): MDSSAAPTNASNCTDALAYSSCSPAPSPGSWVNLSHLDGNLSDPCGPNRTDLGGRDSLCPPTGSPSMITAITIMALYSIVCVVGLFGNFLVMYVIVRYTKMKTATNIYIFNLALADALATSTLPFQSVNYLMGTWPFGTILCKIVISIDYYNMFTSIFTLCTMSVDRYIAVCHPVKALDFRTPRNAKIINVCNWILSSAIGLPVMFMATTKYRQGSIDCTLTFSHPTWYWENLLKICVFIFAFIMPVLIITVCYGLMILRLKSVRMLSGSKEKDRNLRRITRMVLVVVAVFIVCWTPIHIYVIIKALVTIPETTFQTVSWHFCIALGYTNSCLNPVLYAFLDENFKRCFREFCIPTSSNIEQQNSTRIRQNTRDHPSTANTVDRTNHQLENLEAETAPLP

Cannabinoid receptor 2 (Homo sapiens), sequence (P34972 whole entry): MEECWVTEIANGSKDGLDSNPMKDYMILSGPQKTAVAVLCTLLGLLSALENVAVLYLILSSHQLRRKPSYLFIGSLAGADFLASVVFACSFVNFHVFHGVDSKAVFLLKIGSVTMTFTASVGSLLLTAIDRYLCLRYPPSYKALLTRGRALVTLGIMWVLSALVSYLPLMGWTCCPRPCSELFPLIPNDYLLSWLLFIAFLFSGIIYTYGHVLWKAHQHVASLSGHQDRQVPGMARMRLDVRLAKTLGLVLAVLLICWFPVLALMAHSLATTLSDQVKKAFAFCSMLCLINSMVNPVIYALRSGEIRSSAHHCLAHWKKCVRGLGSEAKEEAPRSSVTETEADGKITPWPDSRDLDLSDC
Transient receptor potential cation channel subfamily V member 1 (Homo sapiens), sequence (Q8NER1 whole entry): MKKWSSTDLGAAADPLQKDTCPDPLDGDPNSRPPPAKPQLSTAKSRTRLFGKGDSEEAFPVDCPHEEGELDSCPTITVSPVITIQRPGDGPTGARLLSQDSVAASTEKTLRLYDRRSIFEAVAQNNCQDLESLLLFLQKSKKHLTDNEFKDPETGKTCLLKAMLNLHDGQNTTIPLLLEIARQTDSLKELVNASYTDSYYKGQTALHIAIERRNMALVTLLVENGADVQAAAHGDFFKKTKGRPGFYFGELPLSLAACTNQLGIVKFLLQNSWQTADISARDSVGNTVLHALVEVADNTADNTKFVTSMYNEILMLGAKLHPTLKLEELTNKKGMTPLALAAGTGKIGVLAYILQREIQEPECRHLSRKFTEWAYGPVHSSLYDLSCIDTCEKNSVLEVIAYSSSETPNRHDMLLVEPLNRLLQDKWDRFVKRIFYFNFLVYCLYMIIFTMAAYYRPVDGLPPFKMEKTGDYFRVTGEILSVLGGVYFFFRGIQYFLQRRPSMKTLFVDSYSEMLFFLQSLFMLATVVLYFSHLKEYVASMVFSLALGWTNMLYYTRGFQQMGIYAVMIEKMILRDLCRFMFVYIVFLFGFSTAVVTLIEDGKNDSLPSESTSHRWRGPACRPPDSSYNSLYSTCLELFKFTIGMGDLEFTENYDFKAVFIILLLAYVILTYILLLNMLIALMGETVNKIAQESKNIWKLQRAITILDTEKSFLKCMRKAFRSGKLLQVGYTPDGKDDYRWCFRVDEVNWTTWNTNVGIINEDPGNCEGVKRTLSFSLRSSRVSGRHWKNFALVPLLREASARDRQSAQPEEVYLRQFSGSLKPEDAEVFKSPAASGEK
Sodium channel protein type 9 subunit alpha (Homo sapiens), sequence (Q15858 whole entry, looked up): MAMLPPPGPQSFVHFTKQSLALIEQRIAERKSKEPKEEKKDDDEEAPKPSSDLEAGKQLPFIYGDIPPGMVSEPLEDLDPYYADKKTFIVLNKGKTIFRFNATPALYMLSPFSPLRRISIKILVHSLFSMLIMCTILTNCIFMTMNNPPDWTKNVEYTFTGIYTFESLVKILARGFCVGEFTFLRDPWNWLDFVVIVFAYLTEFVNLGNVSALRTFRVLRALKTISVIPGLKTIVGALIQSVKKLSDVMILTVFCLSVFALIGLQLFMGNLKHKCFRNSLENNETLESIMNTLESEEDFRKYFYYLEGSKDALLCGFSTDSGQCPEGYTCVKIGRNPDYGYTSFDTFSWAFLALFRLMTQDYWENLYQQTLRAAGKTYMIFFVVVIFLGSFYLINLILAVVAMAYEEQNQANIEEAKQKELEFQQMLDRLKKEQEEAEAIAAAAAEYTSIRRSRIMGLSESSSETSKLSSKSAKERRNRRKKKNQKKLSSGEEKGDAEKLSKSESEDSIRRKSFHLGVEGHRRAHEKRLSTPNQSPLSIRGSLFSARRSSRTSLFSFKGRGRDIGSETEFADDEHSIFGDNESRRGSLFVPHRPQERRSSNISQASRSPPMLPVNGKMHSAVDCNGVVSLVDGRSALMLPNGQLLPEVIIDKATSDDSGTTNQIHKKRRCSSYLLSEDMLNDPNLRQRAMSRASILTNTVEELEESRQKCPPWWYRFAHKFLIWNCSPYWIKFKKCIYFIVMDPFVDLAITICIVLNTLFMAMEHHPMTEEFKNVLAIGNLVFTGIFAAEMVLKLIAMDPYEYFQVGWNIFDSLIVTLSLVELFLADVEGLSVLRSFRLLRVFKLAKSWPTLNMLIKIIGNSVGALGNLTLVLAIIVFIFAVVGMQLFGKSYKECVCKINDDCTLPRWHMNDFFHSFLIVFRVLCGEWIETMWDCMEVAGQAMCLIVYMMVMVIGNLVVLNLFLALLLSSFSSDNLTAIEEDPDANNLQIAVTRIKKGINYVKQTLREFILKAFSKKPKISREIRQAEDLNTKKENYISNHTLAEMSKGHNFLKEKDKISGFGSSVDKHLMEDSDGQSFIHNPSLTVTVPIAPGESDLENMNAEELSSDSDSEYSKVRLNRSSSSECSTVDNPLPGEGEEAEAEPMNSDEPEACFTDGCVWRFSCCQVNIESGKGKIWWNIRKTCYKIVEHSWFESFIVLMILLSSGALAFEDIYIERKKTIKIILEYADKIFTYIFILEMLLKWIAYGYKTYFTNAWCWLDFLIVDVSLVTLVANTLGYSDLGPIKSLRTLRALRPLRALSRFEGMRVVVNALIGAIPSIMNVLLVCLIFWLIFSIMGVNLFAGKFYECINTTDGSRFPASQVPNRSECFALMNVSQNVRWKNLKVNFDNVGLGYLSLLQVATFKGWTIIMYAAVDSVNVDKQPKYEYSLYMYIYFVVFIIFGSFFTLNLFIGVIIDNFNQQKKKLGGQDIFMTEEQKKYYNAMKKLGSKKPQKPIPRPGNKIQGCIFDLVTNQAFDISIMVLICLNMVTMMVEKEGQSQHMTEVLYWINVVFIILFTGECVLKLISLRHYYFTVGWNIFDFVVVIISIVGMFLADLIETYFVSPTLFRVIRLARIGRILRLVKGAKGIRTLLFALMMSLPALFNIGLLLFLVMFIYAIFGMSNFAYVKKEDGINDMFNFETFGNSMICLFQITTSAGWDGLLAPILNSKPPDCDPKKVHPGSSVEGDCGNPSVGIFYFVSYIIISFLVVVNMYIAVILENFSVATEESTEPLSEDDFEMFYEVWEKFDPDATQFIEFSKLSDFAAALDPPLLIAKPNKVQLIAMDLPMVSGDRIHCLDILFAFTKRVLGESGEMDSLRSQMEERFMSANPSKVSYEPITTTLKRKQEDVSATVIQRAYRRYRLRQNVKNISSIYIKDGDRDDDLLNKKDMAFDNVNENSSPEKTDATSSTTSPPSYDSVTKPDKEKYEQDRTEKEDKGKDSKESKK
5-hydroxytryptamine receptor 2A (Rattus norvegicus), sequence (P14842 whole entry): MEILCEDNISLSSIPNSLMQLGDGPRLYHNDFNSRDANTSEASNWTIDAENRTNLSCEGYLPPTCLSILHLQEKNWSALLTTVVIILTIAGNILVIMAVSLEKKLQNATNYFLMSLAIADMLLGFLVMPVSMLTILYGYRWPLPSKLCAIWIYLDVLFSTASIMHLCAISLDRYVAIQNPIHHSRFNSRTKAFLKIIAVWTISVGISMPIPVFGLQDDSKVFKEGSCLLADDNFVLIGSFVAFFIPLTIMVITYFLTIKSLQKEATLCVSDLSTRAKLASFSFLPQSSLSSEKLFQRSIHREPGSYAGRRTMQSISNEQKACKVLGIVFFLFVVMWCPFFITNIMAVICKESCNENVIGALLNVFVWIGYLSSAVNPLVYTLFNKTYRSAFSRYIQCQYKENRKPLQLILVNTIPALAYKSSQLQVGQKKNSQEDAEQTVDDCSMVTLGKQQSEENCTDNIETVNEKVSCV

Question: What does the source list for `O=c1ccc(OCCCN2CCCCC2)nn1-c1ccc(Cl)c(Cl)c1`?
Answer: half-life [1]: 2.88 h; AUC(0-inf) [2]: 956 ng·h/mL; ED50 [3]: 16.9 mg/kg; AUC(0-t) [4]: 931 ng·h/mL; inhibition [5]: < 50%; Activity [6]: Non-toxic; inhibition [7]: < 50%; Activity [8]: Dose-dependent effect; ED50 ([8]; po): 49 mg/kg; bioavailability [9]: 87.5%; ED50 [10]: 51.9 mg/kg; Time [11]: 41.16 s; Tmax [12]: 0.33 h; Activity [13]: 18282.4 mm; inhibition [14]: < 50%; inhibition [15]: < 50%; Activity [16]: 22826.6 mm; Activity [17]: 16458.3 mm; inhibition [18]: < 50%; clearance [19]: 49.3 mL/min/kg; inhibition [20]: < 50%; ED50 [21]: 18.6 mg/kg; Ki [22]: 1.91 µM; inhibition [23]: < 50%
